Measurements as given in ChEMBL document CHEMBL4304748, “Design, Synthesis, and Biological Evaluation of a New Series of Carvedilol Derivatives That Protect Sensory Hair Cells from Aminoglycoside-Induced Damage by Blocking the Mechanoelectrical Transducer Channel” (J Med Chem, 2019).
Activity calls are given as the source filed them. The calls are words filed in the database; no cut-off is given here.

Tests used:
[1] = Binding affinity to MET in CD-1 mouse cochlear outer hair cells measured at +96 mV membrane potential by patch clamp assay
In short: (§1)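 MET currents recorded from OHCs before and during extracellular superfusion of compound at 1, 3 and 10 μM, over membrane potentials from -164 to +96 mV. Currents normalized to the peak control current at +96 mV for each cell. Dose–response curves built at each membrane potential and fitted with eq 1 to give K_D and Hill coefficient.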

[2] = Toxicity in 3 days post fertilized AB zebrafish larvae assessed as effect on larval movement at 100 uM incubated for 48 hrs; parameters: species or system Danio rerio; conditions: in vivo
In short: (§2)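 Zebrafish larvae at 3 dpf treated with compound at 30 or 100 μM for 48 h in three trials. Larvae scored for survival and for circulation, then startled and assayed for movement.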

[3] = Cytotoxicity in CD-1 mouse cochlea assessed as disruption of hair bundle morphology in inner hair cell at 20 uM after 48 hrs by confocal microscopic analysis; type: toxicity, tissue-based
In short: (§3)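 Mouse cochlear cultures exposed for 48 h to compound, either alone or with 5 μM gentamicin. Controls received 0.5% DMSO, or 5 μM gentamicin + 0.5% DMSO. Hair cell survival counted in a 300 μm segment of the mid-basal region. Confocal imaging used to assess IHC and OHC stereociliary bundle morphology.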

[4] = Cytotoxicity against CD-1 mouse cochlea assessed as induction of cell death in outer hair cell at >=30 uM after 48 hrs in presence of gentamicin by confocal microscopic analysis; type: toxicity, tissue-based; in short: as §3
[5] = Cytotoxicity in CD-1 mouse cochlea assessed as disruption of hair bundle morphology in inner hair cell at 20 uM in presence of gentamicin after 48 hrs by confocal microscopic analysis; type: toxicity, tissue-based; in short: as §3
[6] = Binding affinity to MET in CD-1 mouse cochlear outer hair cells measured at -84 mV membrane potential by patch clamp assay; in short: as §1
Mus musculus [7] = species: Mus musculus; conditions: CD-1, 10 uM
Klebsiella pneumoniae [8] = assay: Effect on gentamycin-induced antibacterial activity against Klebsiella pneumoniae at 11 uM incubated for 16 to 20 hrs by BacTiter-Glo assay; type: ADME, organism-based; conditions: in vivo
Staphylococcus aureus [9] = assay: Effect on gentamycin-induced antibacterial activity against Staphylococcus aureus at 11 uM incubated for 16 to 20 hrs by BacTiter-Glo assay; type: ADME, organism-based; conditions: in vivo
[10] = Toxicity in 3 days post fertilized AB zebrafish larvae assessed as reduction in larvae survival at 100 uM incubated for 48 hrs; parameters: species or system Danio rerio; conditions: in vivo; in short: as §2
Klebsiella pneumoniae [11] = assay: Effect on gentamycin-induced antibacterial activity against Klebsiella pneumoniae at 2.2 uM incubated for 16 to 20 hrs by BacTiter-Glo assay; type: ADME, organism-based; conditions: in vivo
Mus musculus [12] = species: Mus musculus; assay: Inhibition of MET channel in CD-1 mouse cochlea outer hair cells assessed as reduction in GTTR uptake at 100 uM preincubated for 5 mins followed by GTTR addition and measured after 24 mins by microscopic method
In short: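 Mouse cochlear cultures pre-incubated 5 min with 100 μM compound or 1% DMSO, then 0.2 μM gentamicin Texas Red (GTTR) added. GTTR fluorescence intensity measured in first-row OHCs, with 10 cells analysed from each of three separate experiments (N = 30).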

Pseudomonas aeruginosa [13] = assay: Effect on gentamycin-induced antibacterial activity against Pseudomonas aeruginosa at 2.2 uM incubated for 16 to 20 hrs by BacTiter-Glo assay; type: ADME, organism-based; conditions: in vivo
[14] = Cytotoxicity in CD-1 mouse cochlea assessed as induction of cell death in outer hair cell at 10 to 20 uM after 48 hrs by confocal microscopic analysis; type: toxicity, tissue-based; in short: as §3
[15] = Cytotoxicity in CD-1 mouse cochlea assessed as induction of cell damage in inner hair cell at 20 uM after 48 hrs by confocal microscopic analysis; type: toxicity, tissue-based; in short: as §3
Mus musculus [16] = species: Mus musculus; conditions: CD-1, 1 to 10 uM
Mus musculus [17] = species: Mus musculus; conditions: CD-1, 10 uM; remark: listed apart in the source
Danio rerio [18] = species: Danio rerio; assay: Otoprotective activity against neomycin-induced neuromast hair cell death in 4 days post fertilized AB zebrafish larvae assessed as increase in hair cell survival incubated for 1 hr by inverted microscopic method; type: functional, organism-based
Staphylococcus aureus [19] = assay: Effect on gentamycin-induced antibacterial activity against Staphylococcus aureus at 2.2 uM incubated for 16 to 20 hrs by BacTiter-Glo assay; type: ADME, organism-based; conditions: in vivo
[20] = Cytotoxicity in CD-1 mouse cochlea assessed as disruption of hair bundle morphology in outer hair cell at 20 uM after 48 hrs by confocal microscopic analysis; type: toxicity, tissue-based; in short: as §3
[21] = Toxicity in 3 days post fertilized AB zebrafish larvae assessed as reduction in larvae survival at 30 uM incubated for 48 hrs; parameters: species or system Danio rerio; conditions: in vivo; in short: as §2
[22] = Toxicity in 3 days post fertilized AB zebrafish larvae assessed as effect on blood circulation at 100 uM incubated for 48 hrs by inverted microscopic method; parameters: species or system Danio rerio; conditions: in vivo; in short: as §2
Mus musculus [23] = species: Mus musculus; assay: Inhibition of MET channel in CD-1 mouse cochlea outer hair bundles assessed as time constant of inward current decline at 1 uM at holding potential of […] by patch clamp assay
In short: (§4)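 MET channels opened by steps from a holding potential of -84 mV, with 1 or 3 μM compound superfused. Currents averaged from 10 repetitions. The current decline was fitted with single exponentials to give time constants, and drug entry rates into hair cells were calculated from these.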

[24] = Cytotoxicity in CD-1 mouse cochlea assessed as induction of cell death in inner hair cell at >=30 uM in presence of gentamicin after 48 hrs by confocal microscopic analysis; type: toxicity, tissue-based; in short: as §3
[25] = Binding affinity to MET in CD-1 mouse cochlear outer hair cells measured at -164 mV membrane potential by patch clamp assay; in short: as §1
[26] = Binding affinity to MET in CD-1 mouse cochlear outer hair cells measured at +16 mV membrane potential by patch clamp assay; in short: as §1
[27] = Otoprotective activity against gentamicin-induced outer hair cell death in CD-1 mouse cochlea at 5 uM after 48 hrs by TRITC-phalloidin staining-based microscopic analysis relative to control; type: functional
In short: (§5)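 Mouse cochlear cultures coincubated for 48 h with 5 μM gentamicin plus compound (5, 10 or 20 μM). OHCs counted in a 300 μm long segment of the mid-basal cochlea. Counts compared with 0.5% DMSO control and with gentamicin + 0.5% DMSO cultures.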

[28] = Cytotoxicity in CD-1 mouse cochlea assessed as induction of cell damage in inner hair cell at 20 uM in presence of gentamicin after 48 hrs by confocal microscopic analysis; type: toxicity, tissue-based; in short: as §3
Mus musculus [29] = species: Mus musculus; conditions: CD-1, 10 uM; remark: listed apart in the source
[30] = Toxicity in 3 days post fertilized AB zebrafish larvae assessed as effect on blood circulation at 30 uM incubated for 48 hrs by inverted microscopic method; parameters: species or system Danio rerio; conditions: in vivo; in short: as §2
Mus musculus [31] = species: Mus musculus; conditions: CD-1, 1 to 10 uM; remark: listed apart in the source
[32] = Cytotoxicity in CD-1 mouse cochlea assessed as induction of cell death in inner hair cell at >=30 uM after 48 hrs by confocal microscopic analysis; type: toxicity, tissue-based; in short: as §3
[33] = Otoprotective activity against gentamicin-induced outer hair cell death in CD-1 mouse cochlea at 20 uM after 48 hrs by TRITC-phalloidin staining-based microscopic analysis relative to control; type: functional; in short: as §5
Pseudomonas aeruginosa [34] = assay: Effect on gentamycin-induced antibacterial activity against Pseudomonas aeruginosa at 11 uM incubated for 16 to 20 hrs by BacTiter-Glo assay; type: ADME, organism-based; conditions: in vivo
[35] = Cytotoxicity in CD-1 mouse cochlea assessed as induction of cell death in outer hair cell at >=30 uM after 48 hrs by confocal microscopic analysis; type: toxicity, tissue-based; in short: as §3
[36] = Otoprotective activity against gentamicin-induced outer hair cell death in CD-1 mouse cochlea at 10 uM after 48 hrs by TRITC-phalloidin staining-based microscopic analysis relative to control; type: functional; in short: as §5
Mus musculus [37] = species: Mus musculus; assay: Inhibition of MET in CD-1 mouse cochlear outer hair cells assessed as reduction in MET currents at 1 to 10 uM measured at -164 mV membrane potential by patch clamp assay; in short: as §1
[38] = Cytotoxicity in CD-1 mouse cochlea assessed as disruption of hair bundle morphology in outer hair cell at 20 uM in presence of gentamicin after 48 hrs by confocal microscopic analysis; type: toxicity, tissue-based; in short: as §3
Danio rerio [39] = species: Danio rerio; assay: Otoprotective activity against gentamicin-induced neuromast hair cell death in 4 days post fertilized AB zebrafish larvae assessed as increase in hair cell survival incubated for 6 hrs by inverted microscopic method; type: functional, organism-based
Mus musculus [40] = species: Mus musculus; assay: Inhibition of MET channel in CD-1 mouse outer hair bundles assessed as time constant of inward current decline at 3 uM at holding potential of […] by patch clamp assay; in short: as §4

## COc1ccccc1OCCNCC(O)COc1cccc2[nH]c3ccccc3c12 (stereo not given) [CARVEDILOL]
[1]
  Kd: 1.5 µM
[2]
  Activity: Toxic
[3]
  Activity: Toxic
[4]
  Activity: Toxic
[5]
  Activity: Toxic
[6]
  Kd: 2 µM
Mus musculus [7]
  inhibition: Active
Klebsiella pneumoniae [8]
  Activity: Non-Toxic
Staphylococcus aureus [9]
  Activity: Non-Toxic
[10]
  Activity: Toxic
Klebsiella pneumoniae [11]
  Activity: Non-Toxic
Mus musculus [12]
  inhibition: Active
Pseudomonas aeruginosa [13]
  Activity: Non-Toxic
[14]
  Activity: Non-Toxic
[15]
  Activity: Toxic
Mus musculus [16]
  inhibition: inactive
Mus musculus [17]
  inhibition: Active
Danio rerio [18]
  EC50: 2.47 µM
Staphylococcus aureus [19]
  Activity: Non-Toxic
[20]
  Activity: Toxic
[21]
  Activity: Non-Toxic
[22]
  Activity: Toxic
Mus musculus [23]
  TIME: 5e-06 h
[24]
  Activity: Toxic
[25]
  Kd: 6.3 µM
[26]
  Kd: 0.1 µM
[27]
  Activity: 54%
[28]
  Activity: Toxic
Mus musculus [29]
  inhibition: Active
[30]
  Activity: Non-Toxic
Mus musculus [31]
  inhibition: Active
[32]
  Activity: Toxic
[33]
  Activity: 100%
Pseudomonas aeruginosa [34]
  Activity: Non-Toxic
[35]
  Activity: Toxic
[36]
  Activity: 100%
Mus musculus [37]
  inhibition: inactive
[38]
  Activity: Toxic
Danio rerio [39]
  EC50: 11 µM
Mus musculus [40]
  TIME: 2.67e-06 h
